Experimental data published in article PMC8245912 (Acta Pharmaceutica Sinica. B, 2020).
Like-named read-outs stand apart in the source and are kept apart here. Peptide text beside a SMILES is read from it. * marks the point of attachment. Cbz = O=C(OCc1ccccc1)*

Legend:
[1] = test system: MCF-7 (breast cancer) cells; test: CCK-8 antiproliferative assay, MCF-7; type: cell-based; conditions: Homo sapiens, MCF7, read-out: IC50 MCF-7
[2] = molecular target: MDM2‒P53 (Homo sapiens, UniProt Q00987); test: fluorescence polarization; type: binding; conditions: for Ki: MDM2‒P53 Ki, FP binding assay, Table 1
[3] = test system: HCT116 (colon cancer) cells; test: CCK-8 antiproliferative assay, HCT116; type: cell-based; conditions: Homo sapiens, HCT-116, read-out: IC50 HCT116
[4] = test system: A549 (lung cancer) cells; test: CCK-8 antiproliferative assay, A549; type: cell-based; conditions: Homo sapiens
[5] = test system: HepG2 (liver cancer) cells; test: CCK-8 antiproliferative assay, HepG2; type: cell-based; conditions: Homo sapiens, HepG2, read-out: IC50 HepG2
[6] = molecular target: MDM2 (Homo sapiens, UniProt Q00987); test: Western blotting of MDM2 degradation in A549 cells; type: cell-based; conditions: for MDM2 degradation (result in words): Western blotting, Fig. 2B
[7] = test system: P53; test: Western blotting of P53 expression in A549 cells; type: cell-based, human
[8] = test system: HCT116 (P53‒) cells; test: CCK-8 assay, P53-deleted HCT116; type: cell-based; conditions: Homo sapiens, HCT-116, read-out: IC50 HCT116 (P53‒)
[9] = test system: Caco-2 cells; type: in vitro ADME
[10] = test system: A549 cells; test: apoptosis assay, flow cytometry with Annexin V/PI double staining; type: cell-based, human; conditions: for apoptosis: 5.0 μmol/L, 24 h treatment
[11] = test system: HCT116 (P53+) cells; test: CCK-8 assay, P53-wild HCT116; type: cell-based; conditions: Homo sapiens, HCT-116, read-out: IC50 HCT116 (P53+)
[12] = test system: A549 xenograft; test: in vivo A549 xenograft assay; design: species or system mouse; conditions: A549 xenograft nude mice, intraperitoneal 20 mg/kg twice-daily, 21 days
Outline: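 Female BALB/c nude mice (6–7 weeks, 18–20 g) received 5.0 × 10^6 A549 cells subcutaneously in the flank. At mean tumour volume 100 mm3 they were randomised, 5 per group. Intraperitoneal dosing ran twice daily for 21 days; vehicle was normal saline. Calipers measured tumours every three days: V = A×B²/2, TGI = (1 − Vtreat/Vcontrol) × 100. Analysis used mean ± SEM and one-way ANOVA.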

[13] = A549, 72 h, read-out: IC50 A549

Compound | IC50 [1] [µM] | Ki [2] [µM] | IC50 [3] [µM] | IC50 [4, 13] [µM] | IC50 [5] [µM] | MDM2 degradation (result in words) [6] | further results
CCOc1cc(C(C)(C)C)ccc1C1=N[C@@H](c2ccc(Cl)cc2)[C@@H](c2ccc(Cl)cc2)N1C(=O)N1CCN(C(=O)CCCCCC(=O)N2CCN(C(=O)N3C(c4ccc(C(C)(C)C)cc4OCC)=N[C@@H](c4ccc(Cl)cc4)[C@H]3c3ccc(Cl)cc3)CC2)CC1 (relative stereo) [Compound 10a, 1,7-Bis(4-(2-(4-(tert-butyl)-2-ethoxyphenyl)-cis-4,5-bis(4-chlorophenyl)-4,5-dihydro-1H-imidazole-1-carbonyl)piperazin-1-yl) heptane-1,7-dione] | 2.1 | 0.65 ± 0.17 | 2.5 ± 1 | 2.1 ± 0.1 | 1.5 ± 0.05 | no degradation | –
CCOc1cc(C(C)(C)C)ccc1C1=N[C@@H](c2ccc(Cl)cc2)[C@@H](c2ccc(Cl)cc2)N1C(=O)N1CCN(C(=O)CCCCCCCC(=O)N2CCN(C(=O)N3C(c4ccc(C(C)(C)C)cc4OCC)=N[C@@H](c4ccc(Cl)cc4)[C@H]3c3ccc(Cl)cc3)CC2)CC1 (relative stereo) [Compound 10b, 1,9-Bis(4-(2-(4-(tert-butyl)-2-ethoxyphenyl)-cis-4,5-bis(4-chlorophenyl)-4,5-dihydro-1H-imidazole-1-carbonyl)piperazin-1-yl) nonane-1,9-dione] | 6.3 ± 1.1 | 1.6 ± 0.96 | 5.7 ± 1.3 | 6.3 ± 1.2 | 3.8 | – | –
CCOc1cc(C(C)(C)C)ccc1C1=N[C@@H](c2ccc(Cl)cc2)[C@@H](c2ccc(Cl)cc2)N1C(=O)N1CCN(C(=O)COCCOCC(=O)N2CCN(C(=O)N3C(c4ccc(C(C)(C)C)cc4OCC)=N[C@@H](c4ccc(Cl)cc4)[C@H]3c3ccc(Cl)cc3)CC2)CC1 (relative stereo) [Compound 10e, 2,2′-(Ethane-1,2-diylbis(oxy)) bis(1-(4-(2-(4-(tert-butyl)-2-ethoxyphenyl)-cis-4,5-bis(4-chlorophenyl)-4,5-dihydro-1H-imidazole-1-carbonyl)piperazin-1-yl)ethan-1-one)] | 7.4 ± 0.51 | 1.5 ± 0.82 | 3.9 ± 0.7 | 6.6 ± 1 | 4.6 ± 0.8 | – | –
CCOc1cc(C(C)(C)C)ccc1C1=N[C@@H](c2ccc(Cl)cc2)[C@@H](c2ccc(Cl)cc2)N1C(=O)N1CCN(C(=O)COCCOCCOCC(=O)N2CCN(C(=O)N3C(c4ccc(C(C)(C)C)cc4OCC)=N[C@@H](c4ccc(Cl)cc4)[C@H]3c3ccc(Cl)cc3)CC2)CC1 (relative stereo) [Compound 10f, 2,2′-((Oxybis(ethane-2,1-diyl))bis(oxy))bis(1-(4-(2-(4-(tert-butyl)-2-ethoxyphenyl)-cis-4,5-bis(4-chlorophenyl)-4,5-dihydro-1H-imidazole-1-carbonyl)piperazin-1-yl)ethan-1-one)] | 4.7 ± 0.81 | 0.22 ± 0.07 | 1.3 ± 0.1 | 1.3 | 1.2 ± 0.2 | dose-dependently induced MDM2 protein cleavage | P53 protein expression (result in words) [7]: increased the P53 protein expression
CCOc1cc(C(C)(C)C)ccc1C1=N[C@@H](c2ccc(Cl)cc2)[C@@H](c2ccc(Cl)cc2)N1C(=O)N1CCN(CC(=O)NCCOCCOCCOCCNC(=O)CN2CCN(C(=O)N3C(c4ccc(C(C)(C)C)cc4OCC)=N[C@@H](c4ccc(Cl)cc4)[C@H]3c3ccc(Cl)cc3)CC2=O)C(=O)C1 (relative stereo) [Compound 11a, N,N′-(((Oxybis(ethane-2,1-diyl))bis(oxy))bis(ethane-2,1-diyl))bis(2-(4-(2-(4-(tert-butyl)-2-ethoxyphenyl)-cis-4,5-bis(4-chlorophenyl)-4,5-dihydro-1H-imidazole-1-carbonyl)-2-oxopiperazin-1-yl)acetamide)] | 2.9 ± 0.6 | – | 1.9 ± 0.11 | 1 ± 0.1 | 3.3 ± 0.31 | dose-dependently induced MDM2 protein cleavage | IC50 [8]: > 50 µM; cellular permeability (result in words) [9]: low permeability; P53 protein expression (result in words) [7]: increased the P53 protein expression; fold more potent MDM2‒P53 competitive binding than positive control 1 ([2]; ratio of Ki vs compound 1): ~1.5 fold; IC50 ([4]; A549, read-out: IC50 A549): 1.4 ± 0.31 µM; apoptosis in combination with MG132 ([10]; A549 cells, 5.0 μmol/L compound + MG132 0.2 μmol/L): 15.81%; apoptosis ([10]; A549 cells): 23.49%; MDM2 degradation ([6]; 2 μmol/L, 24 h): > 95%; MDM2 degradation rescue by proteasome inhibitor MG132 (result in words) ([6]; Fig. 4F): MG132 blocked the MDM2 degradation; time at which depletion of MDM2 was observed ([6]; time course degradation, Fig. 4D): ≤ 2 h; IC50 [11]: 1.9 ± 0.67 µM
CCOc1cc(C(C)(C)C)ccc1C1=N[C@@H](c2ccc(Cl)cc2)[C@@H](c2ccc(Cl)cc2)N1C(=O)N1CCN(CC(=O)NCCOCCOCCNC(=O)CN2CCN(C(=O)N3C(c4ccc(C(C)(C)C)cc4OCC)=N[C@@H](c4ccc(Cl)cc4)[C@H]3c3ccc(Cl)cc3)CC2=O)C(=O)C1 (relative stereo) [Compound 11b, N,N′-((Ethane-1,2-diylbis(oxy))bis(ethane-2,1-diyl))bis(2-(4-(2-(4-(tert-butyl)-2-ethoxyphenyl)-cis-4,5-bis(4-chlorophenyl)-4,5-dihydro-1H-imidazole-1-carbonyl)-2-oxopiperazin-1-yl)acetamide)] | 4.9 ± 0.2 | 1.8 ± 0.94 | 3.9 ± 1.6 | 6.6 ± 1 | 7.3 ± 0.52 | – | –
CCOc1cc(C(C)(C)C)ccc1C1=N[C@@H](c2ccc(Cl)cc2)[C@@H](c2ccc(Cl)cc2)N1C(=O)N1CCN(CC(=O)NCCOCCNC(=O)CN2CCN(C(=O)N3C(c4ccc(C(C)(C)C)cc4OCC)=N[C@@H](c4ccc(Cl)cc4)[C@H]3c3ccc(Cl)cc3)CC2=O)C(=O)C1 (relative stereo) [Compound 11c, N,N′-(Oxybis(ethane-2,1-diyl))bis(2-(4-(2-(4-(tert-butyl)-2-ethoxyphenyl)-cis-4,5-bis(4-chlorophenyl)-4,5-dihydro-1H-imidazole-1-carbonyl)-2-oxopiperazin-1-yl)acetamide)] | 14 ± 3.7 | 12 ± 1.9 | 7.4 ± 2.1 | 9.3 ± 1.7 | 12 ± 3.7 | – | –
COc1ccc(C2=N[C@@H](c3ccc(Cl)cc3)[C@@H](c3ccc(Cl)cc3)N2C(=O)N2CCNC(=O)C2)c(OC(C)C)c1 [Compound 1, Nutlin-3, reference compound] | 9.7 ± 1 | – | 5 ± 0.9 | 7.9 ± 1.3 | 8.9 ± 1 | did not induce the degradation of MDM2 | IC50 [8]: 19 ± 0.91 µM; IC50 ([4]; A549, read-out: IC50 A549): 9.9 ± 1.3 µM; apoptosis ([10]; A549 cells): 10.94%; tumor growth inhibition (TGI) [12]: 47.8%
CC(C)C[C@@H](C=O)NC(=O)[C@H](CC(C)C)NC(=O)[C@H](CC(C)C)NC(=O)OCc1ccccc1 [MG132, reference compound] (Cbz-Leu-Leu-Leu-aldehyde) | – | – | – | – | – | – | toxic effect on A549 cells (result in words) ([10]; 0.2 μmol/L, incubation for 24 h): no toxic effect
